Data set [1] concerns the target Neuronal acetylcholine receptor; alpha4/beta2 (Rattus norvegicus, UniProt P09483+P12390). Description: Displacement of [3H]cytisine from alpha4beta2 nAChR in rat brain membrane. Format: cell membranes. On the technique in general: Loss of bound radioactivity is the signal in a displacement assay; it reports binding, not function.
For data set [2], the target named is T1, Neuronal acetylcholine receptor; alpha3/beta4 (Homo sapiens, UniProt P30926+P32297). Description: Agonist activity at human […] nAChR expressed in human IMR32 cells assessed as calcium dynamics by FLIPR assay relative to nicotine. Type of data set: functional, cell-based. The following applies: IMR-32. In outline:
(§1)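 Endogenous α3β4* nAChR in the human neuroblastoma line IMR-32. Agonism was measured as intracellular Ca2+ dynamics by FLIPR, testing up to 100 μM. Values are averages of six replicates.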

The target of data set [3] is T2, Neuronal acetylcholine receptor; alpha4/beta2 (Homo sapiens, UniProt P17787+P43681). Put plainly: Agonist activity at human recombinant alpha4beta2 nAChR expressed in human IMR32 cells assessed as calcium dynamics by FLIPR assay relative to nicotine. Type of data set: functional, cell-based. The method, boiled down: (§2)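 A cell line expressing human recombinant α4β2 nAChR. Agonism was read as intracellular Ca2+ dynamics by FLIPR. Values are averages of six replicates.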

Data set [4] addresses T2, Neuronal acetylcholine receptor; alpha4/beta2. Description: Agonist activity at human recombinant alpha4beta2 nAChR expressed in human IMR32 cells assessed as calcium dynamics by FLIPR assay. Format: functional, cell-based. In outline:
as §2

Data set [5] concerns the target T1, Neuronal acetylcholine receptor; alpha3/beta4. Description: Agonist activity at human […] nAChR expressed in human IMR32 cells assessed as calcium dynamics by FLIPR assay. Format: functional, cell-based, IMR-32. In outline:
as §1

Data set [6] deals with Mus musculus. Put plainly: Analgesic activity in mouse at 62 umol/kg, ip. Type of data set: functional, organism-based. The method, boiled down:
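Mouse hot plate analgesia model. The compound was given ip, with 62 μmol/kg as the highest dose tested.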

Data set [7] deals with Mus musculus. Put plainly: Analgesic activity in mouse assessed hypolocomotion at 65 umol/kg, ip. Format: functional, organism-based.
The test system of data set [8] is Mus musculus. Put plainly: Decrease in body temperature in mouse at 65 umol/kg, ip. Type of data set: functional, organism-based.
The subject of data set [9] is Mus musculus. Put plainly: Toxicity in mouse assessed as behavioral effect at 65 mg/kg, ip. The note with it: in vivo. Type of data set: organism-based. On the set-up: dose 65 mg/kg, route intraperitoneal.

Each structure is given as a SMILES string. Calls of active or inactive are those of the source. No cut-off for these calls is given here.

T1 sequence (P30926 whole entry): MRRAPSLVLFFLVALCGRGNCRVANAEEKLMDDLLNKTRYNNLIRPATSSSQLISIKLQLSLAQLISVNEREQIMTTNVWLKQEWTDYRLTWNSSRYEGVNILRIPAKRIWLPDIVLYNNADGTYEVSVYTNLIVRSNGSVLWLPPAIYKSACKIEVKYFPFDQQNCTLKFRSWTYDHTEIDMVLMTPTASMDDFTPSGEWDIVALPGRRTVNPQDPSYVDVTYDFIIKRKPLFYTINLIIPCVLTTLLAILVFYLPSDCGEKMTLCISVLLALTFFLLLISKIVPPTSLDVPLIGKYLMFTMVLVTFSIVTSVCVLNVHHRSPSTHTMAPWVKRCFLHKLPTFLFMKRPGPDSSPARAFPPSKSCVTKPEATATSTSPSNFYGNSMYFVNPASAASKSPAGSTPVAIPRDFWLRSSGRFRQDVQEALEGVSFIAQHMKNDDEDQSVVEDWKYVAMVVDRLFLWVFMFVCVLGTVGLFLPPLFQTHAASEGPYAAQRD
T1 sequence (P32297 whole entry): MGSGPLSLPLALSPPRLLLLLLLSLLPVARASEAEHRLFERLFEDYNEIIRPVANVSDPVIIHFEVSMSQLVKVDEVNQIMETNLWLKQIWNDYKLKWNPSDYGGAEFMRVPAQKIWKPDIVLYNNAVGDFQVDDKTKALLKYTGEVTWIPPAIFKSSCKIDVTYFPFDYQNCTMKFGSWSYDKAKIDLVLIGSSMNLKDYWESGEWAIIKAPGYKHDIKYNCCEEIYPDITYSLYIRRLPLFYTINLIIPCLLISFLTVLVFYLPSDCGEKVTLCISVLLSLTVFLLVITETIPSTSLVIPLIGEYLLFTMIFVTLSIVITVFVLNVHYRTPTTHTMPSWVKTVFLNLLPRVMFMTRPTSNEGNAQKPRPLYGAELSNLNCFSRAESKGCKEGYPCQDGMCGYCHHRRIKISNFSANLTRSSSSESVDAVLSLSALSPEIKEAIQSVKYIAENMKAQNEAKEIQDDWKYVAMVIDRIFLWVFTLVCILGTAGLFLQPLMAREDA
Chain of Neuronal acetylcholine receptor; alpha4/beta2 (Rattus norvegicus, UniProt P09483+P12390) (P09483 whole entry): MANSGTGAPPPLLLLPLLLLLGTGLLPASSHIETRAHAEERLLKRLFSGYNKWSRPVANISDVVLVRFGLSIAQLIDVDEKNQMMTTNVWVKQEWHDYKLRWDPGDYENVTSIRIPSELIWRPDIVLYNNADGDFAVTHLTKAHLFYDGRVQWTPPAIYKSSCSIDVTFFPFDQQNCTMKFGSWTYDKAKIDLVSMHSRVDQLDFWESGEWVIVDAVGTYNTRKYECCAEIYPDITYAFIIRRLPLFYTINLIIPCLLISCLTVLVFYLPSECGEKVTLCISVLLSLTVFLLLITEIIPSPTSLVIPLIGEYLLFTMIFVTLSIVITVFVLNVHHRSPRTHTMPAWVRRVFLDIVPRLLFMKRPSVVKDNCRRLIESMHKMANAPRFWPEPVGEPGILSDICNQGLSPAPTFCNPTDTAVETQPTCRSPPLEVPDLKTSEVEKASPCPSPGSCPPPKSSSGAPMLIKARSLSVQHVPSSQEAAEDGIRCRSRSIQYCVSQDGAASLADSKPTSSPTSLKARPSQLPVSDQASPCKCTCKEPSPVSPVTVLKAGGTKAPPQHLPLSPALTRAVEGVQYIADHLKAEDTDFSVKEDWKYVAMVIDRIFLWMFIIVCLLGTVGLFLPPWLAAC
Chain of Neuronal acetylcholine receptor; alpha4/beta2 (Rattus norvegicus, UniProt P09483+P12390) (P12390 whole entry): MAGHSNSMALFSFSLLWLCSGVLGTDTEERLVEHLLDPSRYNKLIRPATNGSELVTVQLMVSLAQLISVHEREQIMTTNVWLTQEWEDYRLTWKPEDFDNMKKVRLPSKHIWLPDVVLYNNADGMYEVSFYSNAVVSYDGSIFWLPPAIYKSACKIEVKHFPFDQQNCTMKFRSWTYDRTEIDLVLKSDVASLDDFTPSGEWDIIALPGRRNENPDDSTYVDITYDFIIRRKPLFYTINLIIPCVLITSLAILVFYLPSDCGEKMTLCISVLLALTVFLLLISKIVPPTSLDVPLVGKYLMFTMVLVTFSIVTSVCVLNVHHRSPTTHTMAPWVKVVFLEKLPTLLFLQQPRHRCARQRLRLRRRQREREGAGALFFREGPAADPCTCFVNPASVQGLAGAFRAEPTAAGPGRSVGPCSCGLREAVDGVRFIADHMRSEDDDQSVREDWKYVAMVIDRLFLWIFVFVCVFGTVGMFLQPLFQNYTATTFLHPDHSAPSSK
T2 sequence (P17787 whole entry): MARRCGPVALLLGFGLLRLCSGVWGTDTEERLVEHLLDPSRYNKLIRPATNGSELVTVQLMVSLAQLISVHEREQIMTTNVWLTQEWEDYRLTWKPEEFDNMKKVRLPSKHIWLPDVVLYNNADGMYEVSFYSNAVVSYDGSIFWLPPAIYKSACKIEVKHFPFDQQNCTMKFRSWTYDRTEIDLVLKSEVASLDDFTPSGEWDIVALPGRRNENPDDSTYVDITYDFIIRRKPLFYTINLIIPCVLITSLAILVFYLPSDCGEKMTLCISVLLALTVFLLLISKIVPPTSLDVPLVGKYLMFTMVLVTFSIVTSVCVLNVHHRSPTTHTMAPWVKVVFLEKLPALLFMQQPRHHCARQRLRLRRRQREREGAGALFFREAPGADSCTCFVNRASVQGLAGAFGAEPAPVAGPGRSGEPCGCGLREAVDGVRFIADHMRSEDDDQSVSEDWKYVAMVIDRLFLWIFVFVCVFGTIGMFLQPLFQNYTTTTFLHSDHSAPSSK
T2 sequence (P43681 whole entry): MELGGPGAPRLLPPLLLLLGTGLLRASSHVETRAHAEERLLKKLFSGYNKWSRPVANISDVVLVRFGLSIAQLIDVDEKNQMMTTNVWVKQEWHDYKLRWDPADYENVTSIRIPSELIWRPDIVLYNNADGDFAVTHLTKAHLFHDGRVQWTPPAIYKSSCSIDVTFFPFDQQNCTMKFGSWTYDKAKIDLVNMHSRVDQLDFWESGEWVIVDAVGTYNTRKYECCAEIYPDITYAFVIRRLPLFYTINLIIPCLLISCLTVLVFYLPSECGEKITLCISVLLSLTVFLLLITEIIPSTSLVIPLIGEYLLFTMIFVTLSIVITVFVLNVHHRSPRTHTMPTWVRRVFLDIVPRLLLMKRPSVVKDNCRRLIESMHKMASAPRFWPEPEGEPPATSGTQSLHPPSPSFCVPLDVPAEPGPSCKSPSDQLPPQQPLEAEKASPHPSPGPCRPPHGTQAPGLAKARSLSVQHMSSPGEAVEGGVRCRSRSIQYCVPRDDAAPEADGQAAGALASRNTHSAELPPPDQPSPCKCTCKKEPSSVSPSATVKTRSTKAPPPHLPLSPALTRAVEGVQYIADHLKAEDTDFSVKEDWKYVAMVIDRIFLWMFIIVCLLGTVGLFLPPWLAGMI

Broadly, the Ki is the dissociation constant of the complex between target and ligand, obtained from inhibition or displacement. Lower therefore signals higher affinity. In general, EC50 refers to the concentration giving half of the maximal effect. Consider `c1cncc(N2CCC3(CCCN3)C2)c1` (stereo not drawn) [TC-2216], for which the affinity in data set [1] corresponds to a Ki of 33 nM. Besides, the results for the Activity in [2] and in data set [3] were 15% and 20%, respectively. The EC50 in data set [4] and in [5] was more than 100 µM throughout.
As to `c1cncc(N2CC3CC2CN3)c1` (stereo not drawn), in data set [2], the Activity was 108%. The EC50 in [5] stood at 6.4 µM.
For `Clc1ccc(C2CC3CCC2N3)cn1` (stereo not drawn), the Activity in data set [2] came to 132%; in data set [3], 154%.
Consider `Clc1ccc(N2CCC3(CCN3)C2)cn1` (stereo not drawn), for which the outcome with Mus musculus [6], with Mus musculus [7] and in the data set on Mus musculus [8] was Active. This compound came in with a Ki in [1] of 21 nM. Moreover, the results for the Activity in data set [2] and in [3] were 23% and 48%, respectively. The EC50 in data set [4] amounted to 2.5 µM; in data set [5] it was 6.9 µM.
The compound `Clc1ccc(N2CCC3(CCCN3)C2)cn1` (stereo not drawn) yielded a Ki in data set [1] of 48 nM. In addition, the values for the Activity in data set [2] and in data set [3] were 8% and 6%, respectively. The concentration for a half-maximal effect (EC50) in data set [4] and in data set [5] was more than 100 µM throughout.
In turn, `c1cncc(N2CCC3(CCN3)C2)c1` (stereo not drawn) registered an inhibition constant Ki in [1] of 11 nM. Besides, the Activity is 4% in [2], “Non-toxic” with Mus musculus [9] and 44% in [3]. In addition, the figures for the EC50 in data set [4] and in data set [5] were 25 µM and more than 100 µM, respectively.
Take `c1cncc(N2CCC3(CCNC3)C2)c1` (stereo not drawn): affinity in [1] was put at a Ki of 74 nM. The Activity worked out at 10% in data set [2] and 4% in [3]. In addition, the EC50 in [4] and in [5] was more than 100 µM throughout.
In turn, `Clc1ccc(N2CCC3(CCNC3)C2)cn1` (stereo not drawn) had a Ki in [1] of 240 nM. The Activity in data set [2] is 2%; in [3], 9%. Besides, the EC50 in [4] and in [5] was more than 100 µM in each case.
In data set [1], `Clc1ccc(OC[C@H]2CCN2)cn1` [TEBANICLINE] displayed an inhibition constant Ki of 0.048 nM. Also, the figures for the Activity in data set [2] and in [3] were 169% and 115%, respectively. In addition, the half-maximal effective concentration (EC50) was 0.02 µM in data set [4] and 0.19 µM in [5].
With `c1cncc(N2CC3CNC3C2)c1` (stereo not drawn), the Ki in data set [1] stood at 1.2 nM. Further, the Activity is 90% in [2] and 122% in data set [3]. Also, the values for the EC50 in data set [4] and in [5] were 1.6 µM and 6.1 µM, respectively.

(Values after ChEMBL document CHEMBL1153305, “Preparation and characterization of N-(3-pyridinyl) spirocyclic diamines as ligands for nicotinic acetylcholine receptors” (Bioorg Med Chem Lett, 2009).)
